Where a SMILES comes first, the peptide text is derived from it. [ ]: non-standard residue; d: D form. The star is where a group is joined. X1 = Nc1nccc(-c2ccc(C(=O)*)s2)n1; Ahx = NCCCCCC(=O)O
Tests used:
[1] = target: AMP-activated protein kinase (AMPK) alpha-1/beta-1/gamma-1 (Homo sapiens) (UniProt P54619+Q9Y478+Q13131); experiment: Inhibition of AMPK alpha-1/beta-1/gamma-1 at 100 nM relative to control; format: protein-complex assay
Outline: (§1)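 Kinase panel screen with inhibitor at 100 nM and ATP at about the Km of each kinase. Activity is given as percent inhibition relative to control incubations with the inhibitor omitted. Values are means of duplicate determinations, with the spread reported as the difference between duplicates.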

[2] = target: Aurora kinase A (Homo sapiens) (UniProt O14965); experiment: Inhibition of Aurora A at 100 nM relative to control; outline: as §1
[3] = target: Calcium/calmodulin-dependent protein kinase type 1D (Homo sapiens) (UniProt Q8IU85); experiment: Inhibition of CaMK 1delta at 100 nM relative to control; outline: as §1
Calcium/calmodulin-dependent protein kinase type 1D (Homo sapiens), sequence (Q8IU85 whole entry, looked up): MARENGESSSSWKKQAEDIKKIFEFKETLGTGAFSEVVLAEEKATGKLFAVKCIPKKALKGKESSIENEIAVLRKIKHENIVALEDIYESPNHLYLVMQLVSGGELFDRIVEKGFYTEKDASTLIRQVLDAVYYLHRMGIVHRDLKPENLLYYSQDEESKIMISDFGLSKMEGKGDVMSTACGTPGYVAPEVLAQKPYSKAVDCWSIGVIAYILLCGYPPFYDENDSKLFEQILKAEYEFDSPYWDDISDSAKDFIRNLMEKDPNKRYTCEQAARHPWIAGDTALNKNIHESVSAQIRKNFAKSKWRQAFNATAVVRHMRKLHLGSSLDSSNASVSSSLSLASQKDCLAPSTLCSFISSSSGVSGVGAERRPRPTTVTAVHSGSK

[4] = target: Calcium/calmodulin-dependent protein kinase type II subunit alpha (Homo sapiens) (UniProt Q9UQM7); experiment: Inhibition of CaMK2alpha at 100 nM relative to control; outline: as §1
Calcium/calmodulin-dependent protein kinase type II subunit alpha (Homo sapiens), sequence (Q9UQM7 whole entry): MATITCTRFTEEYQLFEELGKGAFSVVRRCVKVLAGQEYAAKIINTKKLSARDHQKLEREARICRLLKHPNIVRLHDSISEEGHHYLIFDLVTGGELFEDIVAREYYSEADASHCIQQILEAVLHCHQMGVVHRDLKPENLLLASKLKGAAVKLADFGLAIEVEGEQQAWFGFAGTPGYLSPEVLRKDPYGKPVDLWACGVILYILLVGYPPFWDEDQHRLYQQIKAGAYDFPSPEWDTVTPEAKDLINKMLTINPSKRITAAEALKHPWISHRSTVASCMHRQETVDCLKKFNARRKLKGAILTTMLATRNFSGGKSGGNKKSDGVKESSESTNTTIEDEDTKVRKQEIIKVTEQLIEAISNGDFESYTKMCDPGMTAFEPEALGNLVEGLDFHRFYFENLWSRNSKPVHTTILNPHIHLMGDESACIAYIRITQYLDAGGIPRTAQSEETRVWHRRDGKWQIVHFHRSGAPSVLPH

[5] = target: Calcium/calmodulin-dependent protein kinase type II subunit beta (Homo sapiens) (UniProt Q13554); experiment: Inhibition of CaMK2beta at 100 nM relative to control; outline: as §1
[6] = target: Cyclin-dependent kinase 2/cyclin A (Homo sapiens) (UniProt P24941+P20248+P78396); experiment: Inhibition of CDK2/cyclin A at 100 nM relative to control; format: protein-complex assay; outline: as §1
[7] = target: Serine/threonine-protein kinase Chk1 (Homo sapiens) (UniProt O14757); experiment: Inhibition of CHK1 at 100 nM relative to control; outline: as §1
[8] = target: Serine/threonine-protein kinase Chk2 (Homo sapiens) (UniProt O96017); experiment: Inhibition of CHK2 at 100 nM relative to control; outline: as §1
[9] = target: Death-associated protein kinase 3 (Homo sapiens) (UniProt O43293); experiment: Inhibition of DAPK3 at 100 nM relative to control; outline: as §1
[10] = target: Glycogen synthase kinase-3 alpha (Homo sapiens) (UniProt P49840); experiment: Inhibition of GSK3alpha at 100 nM relative to control; outline: as §1
[11] = target: Glycogen synthase kinase-3 beta (Homo sapiens) (UniProt P49841); experiment: Inhibition of GSK3-beta at 100 nM relative to control; outline: as §1
Glycogen synthase kinase-3 beta (Homo sapiens), sequence (P49841 whole entry, looked up): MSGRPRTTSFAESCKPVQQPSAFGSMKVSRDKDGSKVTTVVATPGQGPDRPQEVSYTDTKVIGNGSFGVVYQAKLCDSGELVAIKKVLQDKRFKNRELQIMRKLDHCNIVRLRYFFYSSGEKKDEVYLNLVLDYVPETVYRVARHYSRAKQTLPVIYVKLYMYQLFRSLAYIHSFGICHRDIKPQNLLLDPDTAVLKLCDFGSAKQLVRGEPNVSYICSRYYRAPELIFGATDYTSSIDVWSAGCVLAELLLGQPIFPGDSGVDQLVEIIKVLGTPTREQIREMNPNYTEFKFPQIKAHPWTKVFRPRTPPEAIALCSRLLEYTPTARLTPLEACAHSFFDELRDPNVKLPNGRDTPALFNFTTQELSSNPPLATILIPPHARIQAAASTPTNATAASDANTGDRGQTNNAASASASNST

[12] = target: Maternal embryonic leucine zipper kinase (Homo sapiens) (UniProt Q14680); experiment: Inhibition of MELK at 100 nM relative to control; outline: as §1
[13] = target: Ribosomal protein S6 kinase alpha-5 (Homo sapiens) (UniProt O75582); experiment: Inhibition of MSK1 at 100 nM relative to control; outline: as §1
[14] = target: Ribosomal protein S6 kinase alpha-4 (Homo sapiens) (UniProt O75676); experiment: Inhibition of MSK2 at 100 nM relative to control; outline: as §1
[15] = target: Ribosomal protein S6 kinase beta-1 (Homo sapiens) (UniProt P23443); experiment: Inhibition of p70S6 at 100 nM relative to control
Outline: (§2)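 Kinase panel screen with the inhibitor at 100 nM and ATP at a concentration of about Km for each kinase. Activity was expressed as percent inhibition relative to control incubations that lacked inhibitor. Values are means of duplicate determinations, and the difference between the duplicates is also reported.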

[16] = target: Serine/threonine-protein kinase PAK 3 (Homo sapiens) (UniProt O75914); experiment: Inhibition of PAK3 at 100 nM relative to control; outline: as §1
[17] = target: Serine/threonine-protein kinase PAK 4 (Homo sapiens) (UniProt O96013); experiment: Inhibition of PAK4 at 100 nM relative to control; outline: as §1
[18] = target: Serine/threonine-protein kinase PAK 6 (Homo sapiens) (UniProt Q9NQU5); experiment: Inhibition of PAK6 at 100 nM relative to control; outline: as §1
[19] = target: Serine/threonine-protein kinase pim-1 (Homo sapiens) (UniProt P11309); experiment: Inhibition of PIM1 at 100 nM relative to control; outline: as §1
Serine/threonine-protein kinase pim-1 (Homo sapiens), sequence (P11309 whole entry, looked up): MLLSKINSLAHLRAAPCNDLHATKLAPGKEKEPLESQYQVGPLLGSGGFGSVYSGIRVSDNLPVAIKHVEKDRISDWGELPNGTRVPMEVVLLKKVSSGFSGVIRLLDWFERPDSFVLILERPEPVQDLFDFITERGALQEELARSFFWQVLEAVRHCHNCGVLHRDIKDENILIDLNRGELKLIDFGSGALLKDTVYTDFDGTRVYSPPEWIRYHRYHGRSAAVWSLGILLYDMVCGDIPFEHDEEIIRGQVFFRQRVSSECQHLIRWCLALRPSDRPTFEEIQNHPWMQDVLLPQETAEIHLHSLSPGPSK

[20] = target: Serine/threonine-protein kinase pim-2 (Homo sapiens) (UniProt Q9P1W9); experiment: Inhibition of PIM2 at 100 nM relative to control; outline: as §1
[21] = target: cAMP-dependent protein kinase catalytic subunit alpha (Homo sapiens, UniProt P17612); experiment: Inhibition of PKA Calpha at 100 nM relative to control; outline: as §1
[22] = target: RAC-alpha serine/threonine-protein kinase (Homo sapiens) (UniProt P31749); experiment: Inhibition of PKBalpha at 100 nM relative to control; outline: as §1
RAC-alpha serine/threonine-protein kinase (Homo sapiens), sequence (P31749 whole entry): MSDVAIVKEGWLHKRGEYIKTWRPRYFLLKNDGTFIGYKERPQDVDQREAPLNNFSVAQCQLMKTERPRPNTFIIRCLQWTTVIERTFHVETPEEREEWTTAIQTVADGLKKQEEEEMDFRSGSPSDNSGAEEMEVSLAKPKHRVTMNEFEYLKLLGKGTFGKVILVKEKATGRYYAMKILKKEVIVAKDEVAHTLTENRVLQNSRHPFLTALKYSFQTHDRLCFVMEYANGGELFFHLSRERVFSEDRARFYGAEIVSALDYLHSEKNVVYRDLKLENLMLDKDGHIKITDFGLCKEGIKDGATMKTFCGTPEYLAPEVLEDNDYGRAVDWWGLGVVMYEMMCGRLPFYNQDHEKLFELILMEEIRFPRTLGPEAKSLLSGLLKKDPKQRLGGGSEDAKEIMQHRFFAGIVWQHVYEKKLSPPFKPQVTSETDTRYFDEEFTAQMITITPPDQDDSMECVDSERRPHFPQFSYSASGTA

[23] = target: RAC-beta serine/threonine-protein kinase (Homo sapiens) (UniProt P31751); experiment: Inhibition of PKBbeta at 100 nM relative to control; outline: as §1
[24] = target: RAC-gamma serine/threonine-protein kinase (Homo sapiens, UniProt Q9Y243); experiment: Inhibition of PKBgamma at 100 nM relative to control; outline: as §1
[25] = target: Protein kinase C alpha type (Homo sapiens) (UniProt P17252); experiment: Inhibition of PKCalpha at 100 nM relative to control; outline: as §1
[26] = target: Protein kinase C beta type (Homo sapiens) (UniProt P05771); experiment: Inhibition of PKCbeta1 at 100 nM relative to control; outline: as §1
Protein kinase C beta type (Homo sapiens), sequence (P05771 2-671 limits assumed): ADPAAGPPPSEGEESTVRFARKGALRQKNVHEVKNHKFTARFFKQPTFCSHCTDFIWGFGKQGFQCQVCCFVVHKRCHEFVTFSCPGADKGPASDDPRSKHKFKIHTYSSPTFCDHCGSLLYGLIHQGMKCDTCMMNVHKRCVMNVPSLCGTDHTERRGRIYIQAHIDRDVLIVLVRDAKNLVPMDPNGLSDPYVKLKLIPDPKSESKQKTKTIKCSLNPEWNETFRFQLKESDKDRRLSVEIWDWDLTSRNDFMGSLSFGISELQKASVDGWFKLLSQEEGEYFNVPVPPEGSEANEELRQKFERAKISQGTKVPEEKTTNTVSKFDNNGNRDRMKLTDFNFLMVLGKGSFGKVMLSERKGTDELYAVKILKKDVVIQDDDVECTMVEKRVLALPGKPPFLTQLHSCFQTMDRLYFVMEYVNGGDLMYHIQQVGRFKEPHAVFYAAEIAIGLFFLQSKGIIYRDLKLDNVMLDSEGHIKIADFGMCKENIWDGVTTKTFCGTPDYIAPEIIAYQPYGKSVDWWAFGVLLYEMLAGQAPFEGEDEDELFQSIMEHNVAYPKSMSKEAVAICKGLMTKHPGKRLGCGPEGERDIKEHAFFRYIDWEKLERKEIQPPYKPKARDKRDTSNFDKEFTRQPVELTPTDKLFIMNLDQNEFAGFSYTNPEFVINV

[27] = target: Protein kinase C beta type (Homo sapiens) (UniProt P05771); experiment: Inhibition of PKCbeta2 at 100 nM relative to control; outline: as §1
[28] = target: Protein kinase C delta type (Homo sapiens) (UniProt Q05655); experiment: Inhibition of PKCdelta at 100 nM relative to control; outline: as §1
[29] = target: Protein kinase C epsilon type (Homo sapiens) (UniProt Q02156); experiment: Inhibition of PKCepsilon at 100 nM relative to control; outline: as §1
[30] = target: Protein kinase C gamma type (Homo sapiens) (UniProt P05129); experiment: Inhibition of PKCgamma at 100 nM relative to control; outline: as §1
[31] = target: Protein kinase C eta type (Homo sapiens) (UniProt P24723); experiment: Inhibition of PKCeta at 100 nM relative to control; outline: as §1
[32] = target: Protein kinase C iota type (Homo sapiens) (UniProt P41743); experiment: Inhibition of PKCiota at 100 nM relative to control; outline: as §1
[33] = target: Serine/threonine-protein kinase D1 (Homo sapiens) (UniProt Q15139); experiment: Inhibition of PKCmu at 100 nM relative to control; outline: as §1
[34] = target: Protein kinase C theta type (Homo sapiens) (UniProt Q04759); experiment: Inhibition of PKCtheta at 100 nM relative to control; outline: as §1
[35] = target: Protein kinase C zeta type (Homo sapiens) (UniProt Q05513); experiment: Inhibition of PKCzeta at 100 nM relative to control; outline: as §1
[36] = target: Serine/threonine-protein kinase D2 (Homo sapiens) (UniProt Q9BZL6); experiment: Inhibition of PKD2 at 100 nM relative to control; outline: as §1
[37] = target: Serine/threonine-protein kinase D3 (Homo sapiens) (UniProt O94806); experiment: Inhibition of PKD3 at 100 nM relative to control; outline: as §1
[38] = Inhibition of PKG1 at 100 nM relative to control; outline: as §1
[39] = target: cGMP-dependent protein kinase 2 (Homo sapiens) (UniProt Q13237); experiment: Inhibition of PKG2 at 100 nM relative to control; outline: as §1
[40] = target: cAMP-dependent protein kinase catalytic subunit PRKX (Homo sapiens) (UniProt P51817); experiment: Inhibition of PRKX at 100 nM relative to control; outline: as §1
[41] = target: Rho-associated protein kinase 1 (Homo sapiens) (UniProt Q13464); experiment: Inhibition of ROCK1 at 100 nM relative to control; outline: as §1
Rho-associated protein kinase 1 (Homo sapiens), sequence (Q13464 2-1354 limits assumed): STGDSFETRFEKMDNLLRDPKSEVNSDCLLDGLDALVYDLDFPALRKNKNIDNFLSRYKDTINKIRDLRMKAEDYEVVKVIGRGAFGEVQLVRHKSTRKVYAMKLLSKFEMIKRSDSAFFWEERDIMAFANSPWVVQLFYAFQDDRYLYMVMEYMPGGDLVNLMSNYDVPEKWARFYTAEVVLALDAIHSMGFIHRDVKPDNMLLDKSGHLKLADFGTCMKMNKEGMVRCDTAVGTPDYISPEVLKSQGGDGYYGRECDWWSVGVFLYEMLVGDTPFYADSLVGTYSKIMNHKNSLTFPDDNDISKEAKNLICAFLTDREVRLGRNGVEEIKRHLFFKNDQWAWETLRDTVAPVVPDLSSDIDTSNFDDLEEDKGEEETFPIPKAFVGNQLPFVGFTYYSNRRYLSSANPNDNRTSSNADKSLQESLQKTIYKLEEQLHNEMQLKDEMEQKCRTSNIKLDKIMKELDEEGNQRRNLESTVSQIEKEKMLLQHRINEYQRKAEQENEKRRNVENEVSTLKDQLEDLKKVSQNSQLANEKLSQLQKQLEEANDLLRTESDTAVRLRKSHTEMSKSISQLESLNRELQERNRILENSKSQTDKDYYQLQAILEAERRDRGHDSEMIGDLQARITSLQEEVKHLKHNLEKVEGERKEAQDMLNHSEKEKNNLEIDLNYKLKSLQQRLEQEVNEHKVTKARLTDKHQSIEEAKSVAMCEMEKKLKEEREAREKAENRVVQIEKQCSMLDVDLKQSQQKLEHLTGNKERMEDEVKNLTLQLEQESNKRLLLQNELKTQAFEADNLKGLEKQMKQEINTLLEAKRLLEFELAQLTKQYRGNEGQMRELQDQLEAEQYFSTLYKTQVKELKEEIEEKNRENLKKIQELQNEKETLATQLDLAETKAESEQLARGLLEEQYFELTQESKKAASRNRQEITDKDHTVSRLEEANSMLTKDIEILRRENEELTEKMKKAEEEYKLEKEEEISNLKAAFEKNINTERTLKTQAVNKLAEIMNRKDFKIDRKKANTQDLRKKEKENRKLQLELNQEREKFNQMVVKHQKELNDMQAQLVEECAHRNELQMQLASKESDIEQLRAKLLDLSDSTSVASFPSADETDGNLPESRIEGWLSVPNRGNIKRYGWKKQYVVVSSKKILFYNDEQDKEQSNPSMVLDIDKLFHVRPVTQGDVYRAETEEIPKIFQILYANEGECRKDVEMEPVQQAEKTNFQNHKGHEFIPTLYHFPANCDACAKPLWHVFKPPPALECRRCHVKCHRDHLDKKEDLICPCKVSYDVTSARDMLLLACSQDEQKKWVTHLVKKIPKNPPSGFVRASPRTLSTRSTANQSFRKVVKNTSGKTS

[42] = target: Rho-associated protein kinase 2 (Homo sapiens, UniProt O75116); experiment: Inhibition of ROCK2 at 100 nM relative to control; outline: as §1
[43] = target: Ribosomal protein S6 kinase alpha-1 (Homo sapiens) (UniProt Q15418); experiment: Inhibition of RSK1 at 100 nM relative to control; outline: as §1
Ribosomal protein S6 kinase alpha-1 (Homo sapiens), sequence (Q15418 whole entry): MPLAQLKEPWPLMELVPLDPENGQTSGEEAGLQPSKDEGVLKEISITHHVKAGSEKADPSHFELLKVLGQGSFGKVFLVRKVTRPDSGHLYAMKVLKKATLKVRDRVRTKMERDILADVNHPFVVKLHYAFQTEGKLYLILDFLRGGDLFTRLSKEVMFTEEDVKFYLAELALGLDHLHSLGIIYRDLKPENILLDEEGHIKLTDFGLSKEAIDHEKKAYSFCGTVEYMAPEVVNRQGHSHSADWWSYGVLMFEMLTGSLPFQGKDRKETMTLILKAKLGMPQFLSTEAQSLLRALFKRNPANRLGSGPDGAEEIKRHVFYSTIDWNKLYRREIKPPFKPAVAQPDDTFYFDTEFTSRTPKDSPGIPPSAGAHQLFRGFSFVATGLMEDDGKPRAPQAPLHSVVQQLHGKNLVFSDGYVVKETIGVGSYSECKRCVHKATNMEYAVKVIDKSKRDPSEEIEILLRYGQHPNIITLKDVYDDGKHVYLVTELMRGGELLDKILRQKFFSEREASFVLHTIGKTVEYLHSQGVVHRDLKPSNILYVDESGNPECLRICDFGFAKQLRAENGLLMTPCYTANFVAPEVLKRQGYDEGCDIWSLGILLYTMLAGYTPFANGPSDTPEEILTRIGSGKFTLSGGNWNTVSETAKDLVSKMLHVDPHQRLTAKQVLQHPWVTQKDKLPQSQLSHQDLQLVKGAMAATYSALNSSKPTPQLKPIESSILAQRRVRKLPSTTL

[44] = target: Ribosomal protein S6 kinase alpha-3 (Homo sapiens) (UniProt P51812); experiment: Inhibition of RSK2 at 100 nM relative to control; outline: as §1
[45] = target: Ribosomal protein S6 kinase alpha-2 (Homo sapiens) (UniProt Q15349); experiment: Inhibition of RSK3 at 100 nM relative to control; outline: as §2
[46] = target: Serine/threonine-protein kinase Sgk1 (Homo sapiens) (UniProt O00141); experiment: Inhibition of SGK1 at 100 nM relative to control; outline: as §2
[47] = target: Serine/threonine-protein kinase Sgk2 (Homo sapiens) (UniProt Q9HBY8); experiment: Inhibition of SGK2 at 100 nM relative to control; outline: as §2
[48] = target: Proto-oncogene tyrosine-protein kinase Src (Homo sapiens) (UniProt P12931); experiment: Inhibition of SRC at 100 nM relative to control; outline: as §2
[49] = target: 3-phosphoinositide-dependent protein kinase 1 (Homo sapiens) (UniProt O15530); experiment: Inhibition of PDK1 at 100 nM relative to control

Molecule N=C(N)NCCC[C@@H](NC(=O)[C@@H](CCCNC(=N)N)NC(=O)[C@@H](CCCNC(=N)N)NC(=O)[C@@H](CCCNC(=N)N)NC(=O)[C@@H](CCCNC(=N)N)NC(=O)[C@@H](CCCNC(=N)N)NC(=O)CCCCCNC(=O)[C@@H](CCCCN)NC(=O)CCCCCNC(=O)c1ccc(-c2ccnc(N)n2)s1)C(N)=O ({X1-Ahx}-[dK][Ahx][dR][dR][dR][dR][dR][dR]-NH2) has an inhibition [1] of 41%, an inhibition [2] of 46% and an inhibition [3] of 25%. The inhibition [4] was 10%, the inhibition [5] was 22% and the inhibition [6] was 6%. For the same molecule, the inhibition [7] was 82%, the inhibition [8] was 33% and the inhibition [9] was 44%. The inhibition [10] was 8%, the inhibition [11] was 4% and the inhibition [12] was 83%. The inhibition [13] was 112%, the inhibition [14] was 112% and the inhibition [15] was 99%. For the same molecule, the inhibition [16] was 69%, the inhibition [17] was 21% and the inhibition [18] was 70%. It also gave an inhibition [19] of 97%, an inhibition [20] of 95% and an inhibition [21] of 104%. It also gave an inhibition [22] of 97%, an inhibition [23] of 80% and an inhibition [24] of 100%. It also gave an inhibition [25] of 92%, an inhibition [26] of 100% and an inhibition [27] of 104%. For the same molecule, the inhibition [28] was 97%, the inhibition [29] was 103% and the inhibition [30] was 108%. It also gave an inhibition [31] of 106%, an inhibition [32] of 24% and an inhibition [33] of 93%. It also gave an inhibition [34] of 91%, an inhibition [35] of 38% and an inhibition [36] of 79%. It also gave an inhibition [37] of 90%, an inhibition [38] of 105% and an inhibition [39] of 78%. It also gave an inhibition [40] of 106%, an inhibition [41] of 106% and an inhibition [42] of 106%. For the same molecule, the inhibition [43] was 97%, the inhibition [44] was 103% and the inhibition [45] was 97%. The inhibition [46] was 97%, the inhibition [47] was 91% and the inhibition [48] was 26%. It also gave an inhibition [49] of 65%.

Reference: ChEMBL document CHEMBL1154334, “Effect of the structure of adenosine mimic of bisubstrate-analog inhibitors on their activity towards basophilic protein kinases” (Bioorg Med Chem Lett, 2009)
